The source made the active and inactive calls. The calls are words filed in the database; no cut-off is given here.

For experiment [1], the system named is H4. Kind of experiment: Increase in light chain 3-GFP+ autophagosome vesicle number per cell in human H4 cells at 6.1 uM after 24 hrs by high throughput fluorescence microscopy relative to control. In kind it is functional. In short, it runs like this: (§1)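 H4 cells stably expressing LC3-GFP, kept in DMEM/10% FBS at 37°C, 5% CO2, were seeded in 96-well plates and exposed to compound for 24 h. Cells were then fixed in 4% paraformaldehyde and stained with 3 μg/ml DAPI. Automated fluorescence microscopy scored the number, size and intensity of LC3-GFP spots. Values are percent of DMSO wells, in triplicate, mean ± SD. Rapamycin served as positive control.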

Experiment [2] concerns H4. Briefly: Increase in light chain 3-GFP+ autophagosome vesicle area per cell in human H4 cells at 6.1 uM after 24 hrs by high throughput fluorescence microscopy relative to control. Format: functional. In short, it runs like this: (§2)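 H4 cells stably expressing LC3-GFP, seeded in 96-well plates and exposed to compound for 24 h; fixed in 4% paraformaldehyde, nuclei stained with 3 μg/ml DAPI. Automated fluorescence microscopy scored number, size and intensity of LC3-GFP spots; values expressed relative to DMSO-treated wells, rapamycin positive control. Triplicate wells, mean ± SD; experiments repeated three times.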

The subject of experiment [3] is H4. Briefly: Increase in light chain 3-GFP+ autophagosome vesicle intensity per cell in human H4 cells at 6.1 uM after 24 hrs by high throughput fluorescence microscopy relative to control. Format: functional. In short, it runs like this: as §2
For experiment [4], the system named is H4. Kind of experiment: Effect on FYVE-RFP+ vesicle intensity per cell in human H4 cells after 2 hrs relative to control. In kind it is functional. Also noted: concentration or dose not given beside the values. In short, it runs like this:
(§3)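 H4 cells stably expressing FYVE-RFP (H4-FYVE), grown in DMEM with 10% FBS, penicillin/streptomycin and 2 mM L-glutamine at 37°C, 5% CO2, seeded in 96-well plates and exposed to compound. Fixed in 4% paraformaldehyde, nuclei stained with 3 μg/ml DAPI, FYVE-RFP+ vesicles quantified by high-throughput fluorescence microscopy against DMSO control. Triplicate wells, mean ± SD.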

The test system of experiment [5] is H4. Briefly: Effect on FYVE-RFP+ vesicle intensity per cell in human H4 cells after 4 hrs relative to control. In kind it is functional. Details: concentration or dose not given beside the values. Put shortly: as §3
Experiment [6] deals with H4. Briefly: Effect on FYVE-RFP+ vesicle intensity per cell in human H4 cells after 8 hrs relative to control. In kind it is functional. Details: concentration or dose not given beside the values. In short, it runs like this: as §3
The subject of experiment [7] is H4. Briefly: Increase in long-lived protein degradation in human H4 cells after 1 hr relative to control. In kind it is functional. Also noted: concentration or dose not given beside the values.
Experiment [8] has as its system H4. Briefly: Increase in long-lived protein degradation in human H4 cells after 2 hrs relative to control. In kind it is functional. Also noted: concentration or dose not given beside the values.
In experiment [9] the test system is H4. Kind of experiment: Increase in long-lived protein degradation in human H4 cells after 4 hrs relative to control. Format: functional. Details: concentration or dose not given beside the values.
Experiment [10] deals with H4. Briefly: Increase in long-lived protein degradation in human H4 cells after 24 hrs relative to control. Details: concentration or dose not given beside the values. Format: functional.
Experiment [11] concerns H4. Briefly: Induction of light chain 3-GFP level in human H4 cells at 6.1 uM after 24 hrs by high throughput fluorescence microscopy relative to control. In kind it is functional. In short, it runs like this:
as §1

For experiment [12], the system named is H4. Kind of experiment: Increase in ratio of light chain 3 subunit 2 to light chain 3 subunit 1 in human H4 cells at 3.9 uM after 4 hrs by Western blot. Format: functional, cell-based. In short, it runs like this:
(§4)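 H4 cells were exposed to compound for 4 h, then lysed. Lysates were blotted with anti-LC3 antibody, with actin as loading control, and the LC3II/LC3I band ratio was taken.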

Experiment [13] deals with H4. Kind of experiment: Reduction of poly(Q) level in human H4 cells expressing EGFP-Q79-HA after 24 hrs. In kind it is functional, cell-based. In short, it runs like this:
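H4 cells were transiently transfected with an EGFP-Q79-HA expression vector. The medium was replaced 6 h after transfection and compounds were added. Poly(Q) was detected with anti-HA antibody.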

For experiment [14], the system named is H4. Briefly: Increase in light chain 3-GFP+ autophagosome vesicle area per cell in human H4 cells at 3.9 uM after 24 hrs by high throughput fluorescence microscopy relative to control. Format: functional. In short, it runs like this: as §2
The target in experiment [15] is T1, Serine/threonine-protein kinase mTOR (Homo sapiens, UniProt P42345). Briefly: Effect on mTOR phosphorylation in human H4 cells at 3.9 uM after 4 hrs. Format: cell-based. Put shortly:
(§5)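 H4 cells treated with compound for 4 h; lysates analysed by Western blot using anti-phospho/non-phospho mTOR antibody, with actin as loading control; rapamycin used for comparison. Cells grown in DMEM with 10% FBS, penicillin/streptomycin, 2 mM L-glutamine at 37°C, 5% CO2.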

For experiment [16], the system named is H4. Kind of experiment: Increase in light chain 3-GFP+ autophagosome vesicle intensity per cell in human H4 cells at 3.9 uM after 24 hrs by high throughput fluorescence microscopy relative to control. In kind it is functional. In short, it runs like this: as §2
The subject of experiment [17] is H4. Briefly: Increase in FYVE-RFP+ vesicle intensity per cell in human H4 cells after 2 hrs relative to control. Format: functional. Also noted: concentration or dose not given beside the values. In short, it runs like this:
as §3

Experiment [18] relates to H4. Briefly: Increase in FYVE-RFP+ vesicle intensity per cell in human H4 cells after 4 hrs relative to control. In kind it is functional. Details: concentration or dose not given beside the values. Put shortly:
as §3

The test system of experiment [19] is H4. Briefly: Increase in FYVE-RFP+ vesicle intensity per cell in human H4 cells after 8 hrs relative to control. In kind it is functional. Also noted: concentration or dose not given beside the values. In short, it runs like this:
as §3

The subject of experiment [20] is H4. Briefly: Induction of light chain 3-GFP level in human H4 cells at 3.9 uM after 24 hrs by high throughput fluorescence microscopy relative to control. In kind it is functional. Put shortly: as §1
Experiment [21] relates to H4. Briefly: Increase in light chain 3-GFP+ autophagosome vesicle number per cell in human H4 cells at 3.9 uM after 24 hrs by high throughput fluorescence microscopy relative to control. Format: functional. In short, it runs like this:
as §1

Experiment [22] relates to H4. Briefly: Increase in ratio of light chain 3 subunit 2 to light chain 3 subunit 1 in human H4 cells at 4.9 uM after 4 hrs by Western blot. Format: functional, cell-based. In short, it runs like this:
as §4

The target in experiment [23] is T1, Serine/threonine-protein kinase mTOR. Kind of experiment: Effect on mTOR phosphorylation in human H4 cells at 4.9 uM after 4 hrs. Format: cell-based. Put shortly: as §5
Experiment [24] relates to H4. Briefly: Induction of light chain 3-GFP level in human H4 cells at 4.9 uM after 24 hrs by high throughput fluorescence microscopy relative to control. In kind it is functional. In short, it runs like this:
as §1

The subject of experiment [25] is H4. Kind of experiment: Increase in light chain 3-GFP+ autophagosome vesicle intensity per cell in human H4 cells at 4.9 uM after 24 hrs by high throughput fluorescence microscopy relative to control. Format: functional. In short, it runs like this: as §2
Experiment [26] has as its system H4. Kind of experiment: Induction of light chain 3-GFP level in human H4 cells at 5.0 uM after 24 hrs by high throughput fluorescence microscopy relative to control. In kind it is functional. Put shortly:
as §1

Experiment [27] has as its system H4. Kind of experiment: Increase in light chain 3-GFP+ autophagosome vesicle number per cell in human H4 cells at 4.9 uM after 24 hrs by high throughput fluorescence microscopy relative to control. Format: functional. In short, it runs like this: as §1

With `CC1=C2C[C@H]3[C@@H](CC=C4C[C@@H](O)CC[C@@]43C)[C@@H]2CC[C@]12O[C@@H]1C[C@H](C)CN[C@H]1[C@H]2C` [CYCLOPAMINE], the Activity in [1] turned out to be 313.88%; in experiment [2], 511.72%; in experiment [3], 1564.12%; in experiment [4] it was 108.75%; in [5] it was 75.21%; in [6], 96.38%. Besides, the Activity came to 91.74% in experiment [7]; 111.02% in experiment [8]; 109.69% in experiment [9]; 103.97% in [10]; 110.76% in experiment [11].
In the case of `C=C(C)[C@H]1O[C@H]2CC[C@@]3(C)[C@@](O)(CC[C@H]4[C@@H]5OC(C)(C)[C@H]6C[C@@H]7C(=C)Cc8c(Cl)cc9[nH]c(c5c9c8[C@@]76O)[C@@]43C)[C@@]23O[C@H]3[C@H]1O` [PENITREM A], the outcome in [12] was Active. Further, the Activity entry is “Dose-dependent effect” in [13]; 163.15% in experiment [14]; 166.85% in experiment [16]; 121.4% in [17]; 87.41% in [18]; 72.71% in [19]. For the same molecule, the Activity is given as 92.88% in [7]; 126.09% in experiment [8]; 132.13% in experiment [9]; 141.83% in [10]; 93.08% in experiment [20]; 146.36% in [21]. For the same molecule, the result in [15] was inactive.
With `CN(C)C(=O)C(CCN1CCC(O)(c2ccc(Cl)cc2)CC1)(c1ccccc1)c1ccccc1` [LOPERAMIDE], the outcome in experiment [22] was Active. Besides, the Activity result in experiment [13] is “Dose-dependent effect”; in experiment [24], 126.76%; in experiment [25], 666.5%; in experiment [4], 115.39%; in [5] it was 123.62%; in experiment [6], 95.7%. Further, the Activity in experiment [7] was found to be 78.7%; in [8], 122.1%; in experiment [9], 125.21%; in experiment [10], 139.19%; in experiment [26] it was 339.4%; in [27], 235.49%. In experiment [23], the outcome was inactive.
